Results published in ChEMBL document CHEMBL3085762, “Expeditious synthesis, enantiomeric resolution, and enantiomer functional characterization of (4-(4-bromophenyl)-3a,4,5,9b-tetrahydro-3H-cyclopenta[c]quinoline-8-sulfonamide (4BP-TQS): an allosteric agonist-positive allosteric modulator of α7 nicotinic acetylcholine receptors” (J Med Chem, 2013).
The source made the active and inactive calls. The calls are words filed in the database; no cut-off is given here.

Legend:
Type in all cases: cell-based
[1] = molecular target: T1, Neuronal acetylcholine receptor subunit alpha-7 (Homo sapiens, UniProt P36544); experiment: Agonist activity at human alpha7 nAChR expressed in Xenopus oocytes at 60 uM after 5 mins by two-electrode voltage clamp method relative to ACh
[2] = molecular target: T1, Neuronal acetylcholine receptor subunit alpha-7; experiment: Positive allosteric modulation of human alpha7 nAChR expressed in Xenopus oocytes assessed as potentiation of ACh-induced response at 30 uM measured over 5 mins by two-electrode voltage clamp method in presence of choline
In short: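 α7-expressing Xenopus oocytes get control 60 μM ACh applications, then 300 μM choline together with 30 μM drug (racemate or single enantiomer). Potentiation is measured by two-electrode voltage clamp and normalized to the initial ACh controls.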

[3] = molecular target: T1, Neuronal acetylcholine receptor subunit alpha-7; experiment: Potency index, ratio of ACh EC50 to compound EC50 for human alpha7 nAChR expressed in Xenopus oocytes
[4] = molecular target: T1, Neuronal acetylcholine receptor subunit alpha-7; experiment: Positive allosteric modulation of human alpha7 nAChR expressed in Xenopus oocytes assessed as potentiation of ACh-induced response at 10 uM preincubated for 5 mins measured over 20 mins by two-electrode voltage clamp method
In short: (§1)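 Xenopus oocytes expressing human α7 receive control 60 μM ACh, then 10 μM drug alone or with 10 μM of the other enantiomer. Pre-incubation is 30 s or 5 min, followed by ACh to assess potentiation. Responses are measured over a 120-second interval from the start of drug application. Potentiation is followed over 20 minutes. Two-electrode voltage clamp.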

[5] = molecular target: T1, Neuronal acetylcholine receptor subunit alpha-7; experiment: Positive allosteric modulation of human alpha7 nAChR expressed in Xenopus oocytes assessed as potentiation of ACh-induced response after 20 secs by two-electrode voltage clamp method
[6] = molecular target: T1, Neuronal acetylcholine receptor subunit alpha-7; experiment: Allosteric agonist activity at human alpha7 nAChR expressed in Xenopus oocytes at 10 uM preincubated for 5 mins by two-electrode voltage clamp method; in short: as §1
[7] = molecular target: T1, Neuronal acetylcholine receptor subunit alpha-7; experiment: Allosteric agonist activity at human alpha7 nAChR expressed in Xenopus oocytes after 20 secs by two-electrode voltage clamp method
In short: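 Human α7 nAChR in Xenopus oocytes under two-electrode voltage clamp. Control applications of 60 μM ACh come first, then a standard 20-second drug application over a range of concentrations. Net-charge response is normalized to the mean of the two initial ACh controls. At least four oocytes per condition. EC50 is taken from the concentration-response curve.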

[8] = molecular target: T1, Neuronal acetylcholine receptor subunit alpha-7; experiment: Positive allosteric modulation of human alpha7 nAChR expressed in Xenopus oocytes assessed as potentiation of ACh-induced response at 10 uM treated 4 mins prior to ACh addition by two-electrode voltage clamp method
[9] = molecular target: T1, Neuronal acetylcholine receptor subunit alpha-7; experiment: Allosteric agonist activity at human alpha7 nAChR expressed in Xenopus oocytes at 10 uM measured over 120 secs by two-electrode voltage clamp method; in short: as §1
[10] = molecular target: T1, Neuronal acetylcholine receptor subunit alpha-7; experiment: Positive allosteric modulation of human alpha7 nAChR expressed in Xenopus oocytes assessed as potentiation of ACh-induced response at 10 uM measured over 120 secs by two-electrode voltage clamp method

T1 sequence (P36544 whole entry): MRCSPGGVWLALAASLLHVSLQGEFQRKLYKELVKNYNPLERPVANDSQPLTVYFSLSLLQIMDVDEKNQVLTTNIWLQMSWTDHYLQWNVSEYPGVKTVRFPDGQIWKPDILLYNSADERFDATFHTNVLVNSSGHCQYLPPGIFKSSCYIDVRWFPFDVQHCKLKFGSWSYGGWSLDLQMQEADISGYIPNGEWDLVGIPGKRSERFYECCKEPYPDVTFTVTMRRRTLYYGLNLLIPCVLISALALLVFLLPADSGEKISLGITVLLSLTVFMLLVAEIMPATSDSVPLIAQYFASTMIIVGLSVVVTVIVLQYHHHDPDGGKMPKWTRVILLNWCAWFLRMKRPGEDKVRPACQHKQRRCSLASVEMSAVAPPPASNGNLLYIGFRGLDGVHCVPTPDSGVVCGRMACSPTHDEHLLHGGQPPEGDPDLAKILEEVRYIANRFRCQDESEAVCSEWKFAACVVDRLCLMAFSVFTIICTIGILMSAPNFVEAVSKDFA

Structure (SMILES): NS(=O)(=O)c1ccc2c(c1)[C@H]1C=CC[C@H]1C(c1ccc(Br)cc1)N2 (mixture of isomers)
- fold change (FC) [1]: 45
- Activity [2]: Active
- Ratio EC50 [3]: 8

Structure (SMILES): NS(=O)(=O)c1ccc2c(c1)[C@H]1C=CC[C@H]1[C@@H](c1ccc(Br)cc1)N2
- Activity [4]: Active
- Activity [5]: Dose-dependent effect
- Activity [6]: Active
- EC50 [7]: 28 µM
- Activity [2]: Active
- Activity [8]: Active
- Activity [9]: Active

Structure (SMILES): NS(=O)(=O)c1ccc2c(c1)[C@@H]1C=CC[C@@H]1[C@H](c1ccc(Br)cc1)N2
- Activity [10]: inactive
- Activity [9]: inactive
